Source: ChEMBL document CHEMBL2057078, “Synthesis and in vitro antiproliferative activity of new 11-aminoalkylamino-substituted 5H- and 6H-indolo[2,3-b]quinolines; structure-activity relationships of neocryptolepines and 6-methyl congeners” (Bioorg Med Chem, 2012)
pIC50: −log10 of the molar value. Where a name gives a salt, the structure may show the parent alone.

Key:
MV4-11 = test: Antiproliferative activity against human MV4-11 cells after 72 hrs by MTT assay; assay type: functional, cell-based; settings: MV4-11, 72 h
Summary of the method: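 Leukemia cells cultured in RPMI 1640 at 37 °C, 5% CO2. Plated at 1 × 10⁴ cells/well 24 h ahead, then 72 h with compound at 0.001–10 µg/mL. MTT (stock 5 mg/mL) added, formazan dissolved with a DMF/SDS lysing mixture for 24 h, OD read at 570 nm. IC50 vs untreated control; triplicates, 3–5 repeats.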

A549 [1] = test: Antiproliferative activity against human A549 cells after 72 hrs by SRB assay; assay type: functional, cell-based; settings: A549, 72 h
Summary of the method: (§1)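 Cells grown in RPMI 1640+OptiMEM (50:50) with 2 mM L-glutamine and 5% FBS at 37 °C, 5% CO2. Plated at 1 × 10⁴ cells/well 24 h before treatment, then exposed 72 h to 0.001–10 µg/mL compound (from 1 mg/mL stock in DMSO/medium). TCA-fixed, stained with 0.4% SRB in 1% acetic acid, dye extracted with 10 mM Tris, read at 540 nm. IC50 vs untreated control; triplicates, 3–5 experiments.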

HCT-116 = test: Antiproliferative activity against human HCT116 cells after 72 hrs by SRB assay; assay type: functional, cell-based; settings: HCT-116, 72 h; summary of the method: as §1
BALB/3T3 [2] = test: Antiproliferative activity against mouse BALB/3T3 cells after 72 hrs by SRB assay; assay type: cell-based; settings: BALB/3T3, 72 h
Summary of the method: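 Mouse fibroblasts kept in Dulbecco's medium with 2 mM L-glutamine, 1.0 mM sodium pyruvate and 10% FBS at 37 °C, 5% CO2. Seeded at 1 × 10⁴ cells/well a day before dosing, then 72 h exposure to 0.001–10 µg/mL. SRB staining after TCA fixation, Tris extraction, OD 540 nm. IC50 relative to untreated cells; triplicate wells, 3–5 independent runs.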

BALB/3T3 [3] = test: Selectivity ratio of IC50 for mouse BALB/3T3 cells to IC50 for human HCT116 cells
A549 [4] = test: Selectivity ratio of IC50 for human A549 cells to IC50 for human HCT116 cells; assay type: functional
BALB/3T3 [5] = test: Selectivity ratio of IC50 for mouse BALB/3T3 cells to IC50 for human A549 cells
Nucleic Acid = test: Binding affinity to salmon fish sperm DNA assessed as hypochromic effect by UV-Vis absorption spectroscopic analysis at pH 7; assay type: nucleic-acid assay; settings: Salmonidae
Summary of the method: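 UV–vis absorption titration in pH 7.0 phosphate buffer with 2.5% DMSO at 20 °C, 1 cm quartz cuvette. Compound held at 50 µmol/L with DNA added from 0 to 1.0 µmol/L. Binding assessed from absorbance change using a 1/ΔA versus 1/[DNA] plot.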

Structure (SMILES) | pIC50 (MV4-11) | pIC50 (A549 [1]) | pIC50 (HCT-116) | K (Nucleic Acid) | pIC50 (BALB/3T3 [2]) | Ratio IC50 (BALB/3T3 [3]) | Ratio IC50 (A549 [4]) | Ratio IC50 (BALB/3T3 [5])
Cn1c2nc3ccccc3c-2c(NCCCCN)c2cc(F)ccc21 | 7.02 | 6.11 | 6.75 | – | 6.07 | 4 | 4 | –
COc1ccc2c(c1)c(NCCCO)c1c3ccccc3nc-1n2C | 6.87 | 6.00 | 6.56 | – | 6.09 | 4 | 4 | –
Cn1c2nc3ccccc3c-2c(NCCCO)c2cc(Br)ccc21 | 6.15 | 5.80 | 6.00 | – | 5.92 | – | – | –
Cn1c2nc3ccccc3c-2c(NCCCO)c2ccccc21 | 6.77 | 6.01 | 6.15 | – | 6.20 | – | – | –
COc1cccc2c1C(=O)c1c(O)c3c(c(O)c1C2=O)C[C@@](O)(C(=O)CO)C[C@@H]3O[C@H]1C[C@H](N)[C@H](O)[C@H](C)O1 [DOXORUBICIN HYDROCHLORIDE] | 8.22 | 6.48 | 6.41 | – | 5.97 | – | – | –
Cn1c2nc3ccccc3c-2c(NCCCCN)c2cc(Br)ccc21 | 7.04 | 6.24 | 6.68 | – | 6.13 | 3 | – | 3
CCN(CC)CCCC(C)Nc1c2c3ccccc3nc-2n(C)c2ccc(Br)cc12 (configuration not stated) | 6.24 | – | – | – | – | – | – | –
Cn1c2nc3ccccc3c-2c(NCCCN)c2ccccc21 | 7.18 | 6.69 | 6.52 | – | 6.05 | 3 | – | 3
Cn1c2nc3ccccc3c-2c(NCCCCN)c2ccccc21 | 7.00 | 6.04 | 6.17 | – | 6.03 | – | – | –
CCN(CC)CCCC(C)Nc1c2c3ccccc3nc-2n(C)c2ccc(Cl)cc12 (configuration not stated) | 6.11 | – | – | – | – | – | – | –
CCN(CC)CCCC(C)Nc1c2c3ccccc3nc-2n(C)c2ccccc12 (configuration not stated) | 6.14 | – | – | – | – | – | – | –
COc1ccc2c(c1)c(Cl)c1c3ccccc3nc-1n2C | 5.92 | – | – | – | – | – | – | –
Cn1c2nc3ccccc3c-2c(NCCc2c[nH]c3ccccc23)c2cc(Cl)ccc21 | 6.35 | – | – | – | – | – | – | –
Cn1c2nc3ccccc3c-2c(NCCCN)c2cc(Br)ccc21 | 7.92 | 6.27 | 6.56 | 2.93 ×10⁵ L/mol | 6.06 | 3 | – | 3
CN(C)CCCNCc1c2c3ccccc3nc-2n(C)c2ccc(Cl)cc12 | 5.46 | – | – | – | – | – | – | –
COc1ccc2c(c1)c(NCCCN)c1c3ccccc3nc-1n2C | 6.99 | 6.39 | 6.81 | – | 6.01 | 3 | – | 3
COc1ccc2c(c1)c(NCCCCN)c1c3ccccc3nc-1n2C | 6.88 | 6.17 | 6.18 | – | 5.79 | – | – | –
Cn1c2nc3ccccc3c-2c(NCCc2c[nH]c3ccccc23)c2ccccc21 | 6.06 | – | – | – | – | – | – | –

More lines, main results first:

pIC50 (MV4-11) | pIC50 (A549 [1]) | pIC50 (HCT-116) | K (Nucleic Acid) | Structure (SMILES) | pIC50 (BALB/3T3 [2]) | Ratio IC50 (BALB/3T3 [3]) | Ratio IC50 (A549 [4]) | Ratio IC50 (BALB/3T3 [5])
6.97 | 5.13 | 5.76 | – | CN1CCCN(c2c3c4ccccc4nc-3n(C)c3ccc(Cl)cc23)CC1 | 5.19 | 4 | 4 | –
5.55 | – | – | – | CN(C)CCNc1c2cc(Cl)ccc2nc2c1c1ccccc1n2C | – | – | – | –
6.11 | 4.95 | 5.10 | – | CN1CCCN(c2c3cc(Cl)ccc3nc3c2c2ccccc2n3C)CC1 | < 4.60 | – | – | –
< 4.60 | – | – | – | Cn1c2ccccc2c2c(N3CCOCC3)c3cc(Cl)ccc3nc21 | – | – | – | –
6.79 | 5.82 | 5.75 | – | Cn1c2nc3ccccc3c-2c(N2CCOCC2)c2ccccc21 | 5.79 | – | – | –
6.13 | 5.34 | 5.94 | – | CN1CCCN(c2c3c4ccccc4nc-3n(C)c3ccc(Br)cc23)CC1 | 5.12 | – | – | –
4.73 | – | – | – | Cn1c2ccccc2c2c(NCCc3c[nH]c4ccccc34)c3cc(Cl)ccc3nc21 | – | – | – | –
7.17 | 6.12 | 6.71 | – | Cn1c2nc3ccccc3c-2c(NCCCN)c2cc(Cl)ccc21 | 6.40 | 4 | 4 | –
5.14 | – | – | – | CN1CCCN(c2c3c4ccccc4nc-3n(C)c3ccccc23)CC1 | – | – | – | –
5.21 | – | – | – | Cn1c2ccccc2c2c(NCCCO)c3cc(Cl)ccc3nc21 | – | – | – | –
6.34 | 5.08 | 5.16 | – | Cn1c2ccccc2c2c(NCCN)c3cc(Cl)ccc3nc21 | 4.98 | – | – | –
5.46 | – | – | – | CN1CCCN(Cc2c3c4ccccc4nc-3n(C)c3ccc(Cl)cc23)CC1 | – | – | – | –
6.17 | 5.22 | 5.26 | – | Cn1c2ccccc2c2c(NCCCCN)c3cc(Cl)ccc3nc21 | 5.05 | – | – | –
6.09 | – | – | – | Cn1c2nc3ccccc3c-2c(Cl)c2cc(Br)ccc21 | – | – | – | –
5.88 | – | – | – | Cn1c2nc3ccccc3c-2c(Cl)c2ccccc21 [11-CHLORONEOCRYPTOLEPINE] | – | – | – | –
6.28 | – | – | – | Cn1c2nc3ccccc3c-2c(NCCCO)c2cc(Cl)ccc21 | – | – | – | –
5.28 | – | – | – | CCN(CC)CCCC(C)Nc1c2cc(Cl)ccc2nc2c1c1ccccc1n2C (configuration not stated) | – | – | – | –
6.17 | – | – | – | Cn1c2nc3ccccc3c-2c(NCCCCN)c2cc(Cl)ccc21 | – | – | – | –
6.10 | 5.13 | 5.35 | 3.28 ×10⁵ L/mol | Cn1c2ccccc2c2c(NCCCN)c3cc(Cl)ccc3nc21 | 5.01 | – | – | –
